Screens deposited in PubChem by several laboratories.
A selection: hits, their analogues and other compounds. The true share with any hit is near 2.3%.
SKKanGAS inh = S. pyogenes SKKanGAS growth inhibitors in kanamycin, primary screen, streptokinase expression inhibitor project, SKKanGAS strain, BacTiter-Glo luminescence | 6 h | inhibition, % at 7.5 µM | 1.3% of 300,000 active;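 active = mean replicate score, as percent of positive control median, at least 50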;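 also: strain carries kanamycin resistance gene driven by streptokinase promoter and grows in 40 µg/ml kanamycin; loss of luminescence reflects streptokinase promoter inhibition or plain growth inhibition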
ASAP1 GAP inh = inhibitors of human ASAP1 ArfGAP activity, primary screen, biochemical, fluorescence polarization | inhibition, % at 16.5 µM | Arf-GAP with SH3 domain, ANK repeat and PH domain-containing protein 1 (Homo sapiens), … | 0.19% of 360,000 active | ASAP1-stimulated ARF1 GTP hydrolysis, GDP FP detection; in the data active = inhibition above about 25%
sPLA2-III inh = human group III sPLA2 inhibitors, primary screen, biochemical, QFRET, BODIPY PC-A2 liposome substrate; QFRET BODIPY PC-A2 liposome hydrolysis, fluorescence; 0.56% of 370,000 active; Group 3 secretory phospholipase A2 (Homo sapiens), Q9NZ20; inhibition, % at 12.2 µM;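 active = inhibition above mean plus 3 SD of compounds lying within the high and low control bounds, cut at about 19% in these data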
Target sequence (Q9NZ20 whole entry, looked up): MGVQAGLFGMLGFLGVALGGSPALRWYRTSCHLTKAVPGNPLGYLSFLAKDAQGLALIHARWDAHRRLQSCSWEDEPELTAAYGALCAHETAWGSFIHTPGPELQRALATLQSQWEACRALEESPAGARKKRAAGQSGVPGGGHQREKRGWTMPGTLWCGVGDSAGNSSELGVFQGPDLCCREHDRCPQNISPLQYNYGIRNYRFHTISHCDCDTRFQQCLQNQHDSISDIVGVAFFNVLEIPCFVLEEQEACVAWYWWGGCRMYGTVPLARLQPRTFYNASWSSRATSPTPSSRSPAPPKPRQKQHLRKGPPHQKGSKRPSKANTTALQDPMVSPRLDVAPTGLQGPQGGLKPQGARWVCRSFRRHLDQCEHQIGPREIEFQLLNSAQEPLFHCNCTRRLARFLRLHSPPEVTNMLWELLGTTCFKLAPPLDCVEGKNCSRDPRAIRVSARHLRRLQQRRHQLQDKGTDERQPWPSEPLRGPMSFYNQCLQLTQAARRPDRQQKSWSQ
ARFGAP1 inh = inhibitors of rat ARFGAP1 GAP activity, primary screen, biochemical, fluorescence polarization, GDP tracer | ADP-ribosylation factor GTPase-activating protein 1 (Rattus norvegicus), Q62848 | inhibition, % at 16.5 µM | Arfgap1-stimulated ARF1 GTP hydrolysis, GDP FP detection | 0.26% of 360,000 active;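 active = inhibition above a per-plate limit, mean inhibition of low control wells plus 3 SD, cut at about 25% in these data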
Target sequence (Q62848 1-136 limits assumed): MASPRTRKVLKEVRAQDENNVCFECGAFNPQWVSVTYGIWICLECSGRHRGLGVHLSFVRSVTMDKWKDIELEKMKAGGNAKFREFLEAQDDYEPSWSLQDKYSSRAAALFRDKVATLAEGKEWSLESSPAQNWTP
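Material: rat Arfgap1 catalytic domain, aa 1-136; also added: human ARF1(Δ1-17)-GTP substrate; compound dosing: one concentration, 16.5 µM, DMSO 1.26%; incubation: GTP hydrolysis reaction 2 h at 25 °C; measured by: Tracer-displacement fluorescence polarization with EDTA stop, 620/688 nm; evaluation: % inhibition from polarization; repeats: one replicate per compound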
Calb FLC = C. albicans growth inhibition with fluconazole, primary screen, CaCi-2 strain, Alamar Blue fluorescence; 0.57% of 300,000 active; AID 1979, 2009; C. albicans CaCi-2 (fluconazole-resistant clinical isolate) + fluconazole, 48 h; growth inhibition, % (test concentration not listed);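 active = growth inhibition above about 58% in most replicates, limit read from the data, passing the limit was not always enough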;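 also: all wells also contain fluconazole at 8 µg/ml as a sub-toxic cotreatment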
Hits are given with their value.

`COc1ccc(Nc2nc(-c3cccs3)cs2)cc1` gave SKKanGAS inh inactive, ASAP1 GAP inh inactive, sPLA2-III inh inactive, ARFGAP1 inh inactive and Calb FLC inactive.
Screening Oc1ccc(-c2n[nH]c(=S)n2Cc2ccco2)cc1 returned SKKanGAS inh inactive, ASAP1 GAP inh inactive, sPLA2-III inh inactive, ARFGAP1 inh inactive and Calb FLC inactive.
`CCN(CC)C(=O)c1ccc(C(CCOC(=O)Oc2ccccc2)c2ccc(OC)cc2)cc1` (centres undefined) gave sPLA2-III inh inactive.
`CCc1cc2c(=O)n(Cc3ccco3)c(SCc3c(C)noc3C)nc2s1` gave SKKanGAS inh 99, ASAP1 GAP inh inactive, sPLA2-III inh inactive, ARFGAP1 inh inactive and Calb FLC inactive.
`COC(=O)c1cc(C)oc1C` gave sPLA2-III inh inactive.
`C(=N\Nc1nc(-c2ccccn2)nc2ccccc12)/c1ccccc1` gave SKKanGAS inh 98 and Calb FLC inactive.
`c1ccc(-n2c(SCc3cccc4ccccc34)nnc2-c2ccncc2)cc1` gave sPLA2-III inh inactive.
For CCn1ccnc1CN1CCc2c([nH]c3ccccc23)C1C1CCCCC1 (centres undefined) the results were SKKanGAS inh 79, ASAP1 GAP inh inactive, sPLA2-III inh inactive, ARFGAP1 inh inactive and Calb FLC inactive.
Screening CCCCOc1ccc(CSc2nnc(C)n2N)cc1[N+](=O)[O-] returned SKKanGAS inh inactive, ASAP1 GAP inh inactive, sPLA2-III inh inactive, ARFGAP1 inh inactive and Calb FLC inactive.
Screening Cc1c(-c2cccc(Cl)c2)nc2ccccc2c1C(=O)OC/C(O)=C(\C#N)c1nc2ccccc2[nH]1 returned SKKanGAS inh 58, ASAP1 GAP inh inactive, sPLA2-III inh inactive, ARFGAP1 inh inactive and Calb FLC inactive.
Screening COc1ccc(C(=O)Nc2nnc(C3=COCCO3)o2)cc1OC returned SKKanGAS inh inactive, ASAP1 GAP inh inactive, sPLA2-III inh inactive and ARFGAP1 inh inactive.
For C[C@@H](O)[C@H]1C(=O)N2C(C(=O)O)=C(S[C@@H]3CN[C@H](C(=O)N(C)C)C3)[C@H](C)[C@H]12 the results were SKKanGAS inh 110.
`Cc1ccc(-c2csc3nc4c5ccccc5c(NCCCN5CCOCC5)nn4c(=O)c23)cc1` gave SKKanGAS inh inactive and Calb FLC inactive.
For O=C(c1cnc(-c2ccccc2)s1)c1ccc(Cl)cc1Cl the results were SKKanGAS inh 57.2, ASAP1 GAP inh inactive, sPLA2-III inh inactive, ARFGAP1 inh inactive and Calb FLC inactive.
Screening O=c1oc2ccccc2c(O)c1Cc1cc(Cl)c2cccnc2c1O returned SKKanGAS inh 84, ASAP1 GAP inh inactive, sPLA2-III inh inactive, ARFGAP1 inh inactive and Calb FLC 84.
`Nc1nc(NCCOCCO)nc(N2CCCCCC2)c1[N+](=O)[O-]` gave SKKanGAS inh 77, ASAP1 GAP inh inactive, sPLA2-III inh inactive, ARFGAP1 inh inactive and Calb FLC inactive.
`Cc1cc(NC(=O)Nc2cccc(F)c2)n(-c2ccccc2)n1` gave sPLA2-III inh inactive.
CCOc1ccc(NS(=O)(=O)c2ccc(NC(=S)NC(=O)C(C)C)cc2)cc1 was read as SKKanGAS inh inactive, ASAP1 GAP inh inactive, sPLA2-III inh inactive, ARFGAP1 inh inactive and Calb FLC inactive.
`COc1cc(/C=C/c2ccc3cccc(O)c3n2)cc(Cl)c1OC` gave SKKanGAS inh 107, ASAP1 GAP inh inactive, sPLA2-III inh inactive, ARFGAP1 inh inactive and Calb FLC inactive.
Screening COc1cc(SC)ccc1C(=O)Nc1nc2ccccc2[nH]1 returned SKKanGAS inh 107, ASAP1 GAP inh inactive, sPLA2-III inh inactive, ARFGAP1 inh inactive and Calb FLC inactive.
Screening COc1cc([N+](=O)[O-])cc(/C=N/NC(=O)c2cc(C)nc3ccccc23)c1O returned SKKanGAS inh 106, ASAP1 GAP inh inactive, sPLA2-III inh inactive, ARFGAP1 inh inactive and Calb FLC inactive.
Screening O=C(CNc1ccccc1)N/N=C/c1c(O)ccc2ccccc12 returned SKKanGAS inh 101.4, ASAP1 GAP inh inactive, sPLA2-III inh inactive, ARFGAP1 inh inactive and Calb FLC inactive.
CCCOc1ccc(C(=O)NNC(=S)NC(C)=O)cc1 was read as SKKanGAS inh 93, ASAP1 GAP inh inactive, sPLA2-III inh inactive, ARFGAP1 inh inactive and Calb FLC 102.
Screening CCC(=O)N1CCC1(C)C(=O)Nc1ccc2scnc2c1 (centres undefined) returned ASAP1 GAP inh inactive, sPLA2-III inh inactive and ARFGAP1 inh inactive.
Cc1ccc(NC(=S)NCCC(c2ccccc2)c2ccccc2)c(C)c1 was read as SKKanGAS inh 66, ASAP1 GAP inh inactive, sPLA2-III inh inactive, ARFGAP1 inh inactive and Calb FLC inactive.
`O=C(O)CCCNc1cc(N2CCN(C(=O)c3ccco3)CC2)c2noc3c2c1C(=O)c1ccccc1-3` gave SKKanGAS inh 52, ASAP1 GAP inh inactive, sPLA2-III inh inactive, ARFGAP1 inh inactive and Calb FLC inactive.
COc1ccc(/C=N/NC(=O)c2ccc(-c3ccccc3)cc2)cc1O was read as SKKanGAS inh inactive, ASAP1 GAP inh inactive, sPLA2-III inh inactive, ARFGAP1 inh inactive and Calb FLC 83.
`COc1ccc(-n2nc(C(=O)NCC(=O)NCCC3=CCCCC3)c3ccccc3c2=O)c(OC)c1` gave SKKanGAS inh inactive, ASAP1 GAP inh inactive, sPLA2-III inh inactive, ARFGAP1 inh inactive and Calb FLC 97.
`CN(C)CC(=O)N[C@@H]1C[C@@H]2O[C@@H](CO)CC[C@@H]2O[C@@H]1CCc1ccc(C2=CCCCC2)cc1` gave sPLA2-III inh inactive.
For CC1(C)N=C(N)N=C(N)N1c1ccc(Oc2ccc(Cl)cc2)c(Cl)c1 the results were SKKanGAS inh 94, ASAP1 GAP inh inactive, sPLA2-III inh inactive, ARFGAP1 inh inactive and Calb FLC inactive.
`COc1cc(/C(C)=C/c2ccccc2)c2c(c1)oc1ccccc12` gave SKKanGAS inh 55 and Calb FLC inactive.
Screening CSc1ccccc1C(=O)Nc1nc2ccccc2[nH]1 returned SKKanGAS inh inactive, ASAP1 GAP inh inactive, sPLA2-III inh inactive, ARFGAP1 inh inactive and Calb FLC inactive.
`CCOc1ccc2nc(NC(=O)CN3CCC(n4nnc5cc(C(F)(F)F)ccc54)CC3)sc2c1` gave SKKanGAS inh 52, ASAP1 GAP inh inactive, sPLA2-III inh inactive, ARFGAP1 inh inactive and Calb FLC inactive.
Screening COc1ccccc1-c1ccc(OCCCN2CCC(C(O)(c3ccccc3)c3ccccc3)CC2)cc1 returned ASAP1 GAP inh inactive, sPLA2-III inh inactive and ARFGAP1 inh inactive.
`COc1cc(/C=C2\SC(N)=NC2=O)cc(Cl)c1O` gave SKKanGAS inh inactive, ASAP1 GAP inh inactive, sPLA2-III inh inactive, ARFGAP1 inh inactive and Calb FLC inactive.
O=C(N/N=C/C(Br)=C/c1ccccc1)c1ccncc1 was read as SKKanGAS inh inactive, ASAP1 GAP inh inactive, sPLA2-III inh inactive, ARFGAP1 inh inactive and Calb FLC inactive.
N=C1SC(c2ccccc2)C(=O)N1c1ncc(Cc2ccccc2)s1 (centres undefined) was read as SKKanGAS inh 97, ASAP1 GAP inh inactive, sPLA2-III inh inactive, ARFGAP1 inh inactive and Calb FLC inactive.
